In ChEMBL document CHEMBL4024771, “Optimization of Orally Bioavailable Enhancer of Zeste Homolog 2 (EZH2) Inhibitors Using Ligand and Property-Based Design Strategies: Identification of Development Candidate …” (J Med Chem, 2018):
In brackets after ≈: the same amount, converted by molar mass.

What was measured:
[1] = biological target: Histone-lysine N-methyltransferase EZH2 (Homo sapiens, UniProt Q15910); assay: Inhibition of EZH2 in human KARPAS422 cells assessed as reduction in H3K27me3 level after 72 hrs by ELISA
[2] = biological target: Histone-lysine N-methyltransferase EZH2 (Homo sapiens, UniProt Q15910, Y641N); assay: Inhibition of EZH2 Y641N mutant (unknown origin) using oligonucleosomes as substrate after 60 mins in presence of [3H]SAM by scintillation counting analysis
[3] = tested on: KARPAS-422; assay: Antiproliferative activity against human KARPAS422 cells after 72 hrs by resazurin assay; type: functional, cell-based
[4] = Intrinsic clearance in human liver microsomes assessed per mg protein at 1 uM preincubated for 10 mins followed by NADPH addition measured after 45 mins by LC-MS/MS analysis; type: ADME, microsome; conditions: liver microsomes, read-out: CLH
Method in brief: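 Test compound (1 μM) with pooled liver microsomes (0.8 mg/mL protein) in 100 mM potassium phosphate pH 7.4, 10 min preincubation, started with 2 mM NADPH, 45 min at 37 °C, in triplicate. Samples quenched with cold methanol containing buspirone internal standard, analysed by LC−MS/MS. CLint derived from t1/2 of parent loss (log-linear slope).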

[5] = Kinetic solubility of the compound; type: physicochemical; conditions: for solubility kinetic: read-out: Kinetic_solubility
[6] = Passive permeability in MDCK cells at 2 uM after 90 mins by LC-MS/MS analysis; type: ADME, cell-based, Canis lupus familiaris; conditions: dog; for Papp at […], 2 µM: MDCK, read-out: permeability; for permeability: mdck, 2 µM
Method in brief: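 Low-efflux MDCK cells (MDCK-LE) on 96-well inserts, used on day 4. Monodirectional transport of 2 μM drug in transport buffer with 0.1% DMSO at 37 °C. Donor and receiver sampled at 0 and 90 min for LC−MS/MS. Donor pH 6.5 and 7.4, receiver pH 7.4.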

[7] = Lipophilicity, log D of the compound at pH 7.4; conditions: buffer

Chain of Histone-lysine N-methyltransferase EZH2 (Homo sapiens, UniProt Q15910) (Q15910 whole entry): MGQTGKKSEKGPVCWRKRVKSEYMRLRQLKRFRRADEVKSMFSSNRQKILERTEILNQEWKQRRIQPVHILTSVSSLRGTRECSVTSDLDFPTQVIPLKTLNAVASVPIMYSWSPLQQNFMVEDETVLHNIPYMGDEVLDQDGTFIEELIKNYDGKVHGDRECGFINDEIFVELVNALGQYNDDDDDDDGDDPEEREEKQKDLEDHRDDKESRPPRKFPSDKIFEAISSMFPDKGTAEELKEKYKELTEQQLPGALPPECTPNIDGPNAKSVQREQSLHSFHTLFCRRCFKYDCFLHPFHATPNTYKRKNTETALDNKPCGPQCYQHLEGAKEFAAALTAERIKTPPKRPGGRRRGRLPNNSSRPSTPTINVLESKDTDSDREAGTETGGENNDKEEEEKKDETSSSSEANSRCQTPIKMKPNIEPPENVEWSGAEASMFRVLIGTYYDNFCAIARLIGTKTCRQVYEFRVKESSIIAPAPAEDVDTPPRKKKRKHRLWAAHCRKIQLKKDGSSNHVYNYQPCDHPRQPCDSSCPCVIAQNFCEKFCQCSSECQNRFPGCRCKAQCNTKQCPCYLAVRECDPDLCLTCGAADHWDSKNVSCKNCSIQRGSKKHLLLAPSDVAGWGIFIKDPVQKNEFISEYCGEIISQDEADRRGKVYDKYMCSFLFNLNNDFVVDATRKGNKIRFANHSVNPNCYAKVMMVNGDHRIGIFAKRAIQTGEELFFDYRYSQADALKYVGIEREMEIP
Chain of Histone-lysine N-methyltransferase EZH2 (Homo sapiens, UniProt Q15910, Y641N) (Q15910 whole entry Y641N): as the sequence (Q15910 whole entry) above, with Y641N counted along it

SMILES | IC50 [1] | Ki [2] | IC50 ([3]; Homo sapiens, KARPAS-422, 72 h) | microsomal CLint at 1 µM [4] | solubility kinetic [5] | Papp at […], 2 µM [6] | logD ([7]; pH 7.4, logD) | IC50 ([3]; karpas-422) | permeability [6] | logD ([7]; pH 7.4) | Kinetic_solubility [5]
COc1cc(C)[nH]c(=O)c1CN1CCc2c(Cl)cc([C@@H](O)C3COC3)c(Cl)c2C1=O | > 32000 nM | 1500 nM | 10600 nM | < 7 µL/min/mg | 582 µM (≈ 264 µg/mL) | 1.2 ×10⁻⁶ cm/s | 1.3 |  |  |  | 
COc1cc(C)[nH]c(=O)c1CN1CCc2c(Cl)cc(-c3c(C)noc3C)c(Cl)c2C1=O | 8 nM | 0.15 nM | 27 nM | 70 µL/min/mg | 384 µM (≈ 178 µg/mL) | 11 ×10⁻⁶ cm/s | 2.7 |  |  |  | 
Cc1cc(C)c(CN2CCc3c(Cl)cc([C@@H](CO)[C@@H]4CCOC4)c(Cl)c3C2=O)c(=O)[nH]1 | 2910 nM | 1260 nM | 3950 nM | 25.3 µL/min/mg | 537 µM (≈ 250 µg/mL) | 3 ×10⁻⁶ cm/s | 2 |  |  |  | 
Cc1cc(C)c(CN2CCc3c(Cl)cc([C@@H](CO)[C@@H]4CCCO4)c(Cl)c3C2=O)c(=O)[nH]1 | 1570 nM | 135 nM | 1220 nM | 70.3 µL/min/mg | 550 µM (≈ 256 µg/mL) | 4.3 ×10⁻⁶ cm/s | 2.1 |  |  |  | 
CCC(CO)c1cc(Cl)c2c(c1Cl)C(=O)N(Cc1c(C)cc(C)[nH]c1=O)CC2 (stereo in doubt; (-)-5b) | 682 nM | 14 nM |  | 67.6 µL/min/mg | 443 µM (≈ 188 µg/mL) |  |  | 502 nM | 10.9 ×10⁻⁶ cm/s | 2.9 | 
Cc1cc(C)c(CN2CCc3c(Cl)cc(C(CO)c4ccon4)c(Cl)c3C2=O)c(=O)[nH]1 (stereo in doubt; (-)-21b) |  |  |  | 22.7 µL/min/mg |  |  |  | 2490 nM | 8.6 ×10⁻⁶ cm/s |  | 481 µM
COC(c1cc(Cl)c2c(c1Cl)C(=O)N(Cc1c(C)cc(C)[nH]c1=O)CC2)C1CCOCC1 (single isomer, unassigned; (-)) | 1460 nM | 310 nM |  | 130 µL/min/mg |  |  |  | 1150 nM | 16.5 ×10⁻⁶ cm/s | 3.5 | 57.2 µM
Cc1cc(C)c(CN2CCc3c(Cl)cc([C@H](CO)[C@@H]4CCCO4)c(Cl)c3C2=O)c(=O)[nH]1 | 41 nM | 10 nM | 57 nM | 37.6 µL/min/mg | 400 µM (≈ 186 µg/mL) | 14.6 ×10⁻⁶ cm/s | 2.4 |  |  |  | 
COC(c1cc(Cl)c2c(c1Cl)C(=O)N(Cc1c(C)cc(C)[nH]c1=O)CC2)C1CCN(C(=O)CO)CC1 (single isomer, unassigned; (-)) | 749 nM | 70 nM |  | 23 µL/min/mg |  |  |  | 3140 nM | 7.1 ×10⁻⁶ cm/s | 2.3 | 513 µM
COC(c1cc(Cl)c2c(c1Cl)C(=O)N(Cc1c(C)cc(C)[nH]c1=O)CC2)C1CCN(C)CC1 (single isomer, unassigned; (-)) | 1130 nM | 260 nM |  | < 13.4 µL/min/mg |  |  |  | 2320 nM | 2.3 ×10⁻⁶ cm/s | 1.5 | 499 µM
Cc1cc(C)c(CN2CCc3c(Cl)cc([C@H](CO)[C@H]4CCOC4)c(Cl)c3C2=O)c(=O)[nH]1 | 10 nM | 0.24 nM | 15 nM | 21.3 µL/min/mg | 570 µM (≈ 265 µg/mL) | 2.9 ×10⁻⁶ cm/s | 2 |  |  |  | 
Cc1cc(C)c(CN2CCc3c(Cl)cc([C@@H](CO)[C@H]4CCCO4)c(Cl)c3C2=O)c(=O)[nH]1 | 1020 nM | 110 nM | 535 nM | 43 µL/min/mg | 576 µM (≈ 268 µg/mL) | 8.5 ×10⁻⁶ cm/s | 2.5 |  |  |  | 
COC(c1cc(Cl)c2c(c1Cl)C(=O)N(Cc1c(C)cc(C)[nH]c1=O)CC2)C1CCOC1 (single isomer, unassigned; (-)) | 1100 nM | 130 nM |  | 136 µL/min/mg | 415 µM (≈ 193 µg/mL) |  |  | 175 nM | 18.4 ×10⁻⁶ cm/s |  | 
Cc1cc(C)c(CN2CCc3c(Cl)cc([C@@H](C)CO)c(Cl)c3C2=O)c(=O)[nH]1 | 1040 nM | 260 nM | 1500 nM | 12.4 µL/min/mg | 143 µM (≈ 58.5 µg/mL) | 15 ×10⁻⁶ cm/s | 2.5 |  |  |  | 
COc1cc(C)[nH]c(=O)c1CN1CCc2c(Cl)cc([C@@H](OC)C3COC3)c(Cl)c2C1=O | 75 nM | 16 nM | 467 nM | 17 µL/min/mg | 543 µM (≈ 254 µg/mL) | 6.8 ×10⁻⁶ cm/s | 1.6 |  |  |  | 
COC(c1cc(Cl)c2c(c1Cl)C(=O)N(Cc1c(C)cc(C)[nH]c1=O)CC2)C1CCN(C(C)=O)CC1 (single isomer, unassigned; (-)) |  |  |  | 50.3 µL/min/mg |  |  |  | 1620 nM | 8.1 ×10⁻⁶ cm/s |  | 498 µM
COC(c1cc(Cl)c2c(c1Cl)C(=O)N(Cc1c(C)cc(C)[nH]c1=O)CC2)C1CCN(C2COC2)CC1 (single isomer, unassigned; (-)) | 1310 nM | 530 nM |  | 78.3 µL/min/mg |  |  |  | 2260 nM | 7.9 ×10⁻⁶ cm/s | 2.8 | 519 µM
COC(C)c1cc(Cl)c2c(c1Cl)C(=O)N(Cc1c(C)cc(C)[nH]c1=O)CC2 (single isomer, unassigned; (+)) |  |  |  | 190 µL/min/mg | 49 µM (≈ 20.1 µg/mL) |  |  | 696 nM | 37.6 ×10⁻⁶ cm/s | 3.4 | 
COc1cc(C)[nH]c(=O)c1CN1CCc2c(Cl)cc(C(OC)C3CCOC3)c(Cl)c2C1=O (single isomer, unassigned; form 2) | 391 nM | 92 nM |  | 75 µL/min/mg |  |  |  | 269 nM | 8.2 ×10⁻⁶ cm/s | 2.4 | 505 µM
Cc1cc(C)c(CN2CCc3c(Cl)cc(C(CO)C4CCOC4)c(Cl)c3C2=O)c(=O)[nH]1 (stereo in doubt) | 1010 nM | 150 nM |  | 20 µL/min/mg | 522 µM (≈ 243 µg/mL) |  |  | 1040 nM | 2.7 ×10⁻⁶ cm/s |  | 
CCC(OC)c1cc(Cl)c2c(c1Cl)C(=O)N(Cc1c(C)cc(C)[nH]c1=O)CC2 (single isomer, unassigned; (-)) | 65 nM | 8 nM | 270 nM | 119 µL/min/mg | 44 µM (≈ 18.6 µg/mL) |  |  |  | 13.5 ×10⁻⁶ cm/s |  | 
COc1cc(C)[nH]c(=O)c1CN1CCc2c(Cl)cc([C@H](O)C3COC3)c(Cl)c2C1=O | 99 nM | 1.5 nM | 108 nM | < 8 µL/min/mg | 234 µM (≈ 106 µg/mL) | 0.7 ×10⁻⁶ cm/s | 1.4 |  |  |  | 
Cc1cc(C)c(CN2CCc3c(Cl)cc(C(CO)C4CCOCC4)c(Cl)c3C2=O)c(=O)[nH]1 (stereo in doubt; (+)-8b) | 14800 nM | 3270 nM |  | 34.7 µL/min/mg | 496 µM (≈ 238 µg/mL) |  |  | 4400 nM | 2.9 ×10⁻⁶ cm/s |  | 
